# Screens deposited in PubChem by several laboratories.
# JMJD2C inh: inhibitors of human GASC-1 (JMJD2C) demethylase; 330,000 tested, 0.069% active; AID 2099; inhibition, % at 2.35 µM; Q9H3R0; GST-JMJD2C(1-420) H3K9me3 demethylation, DELFIA europium;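 active means more than half of a compound's replicate wells show inhibition beyond 50%, single wells judged on their own value; inconclusive means some, but no more than half, of replicates pass 50% inhibition; inactive means no replicate passes 50% inhibition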;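 further: signal counts dimethyl H3K9 product captured on neutravidin plate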
# CTSL1 counter: cathepsin L1 inhibition, PFM18AAP counter-screen; recombinant F. hepatica cathepsin L1, Z-Leu-Arg-MCA fluorescence; inhibition, % at 5.96 µM; 300,000 tested, 0.49% active; AID 1906;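 active means inhibition above the mean of all tested compounds plus 3 SD, set per screening campaign, cut at about 17% in these data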
# PP5 primary: inhibitors of human protein phosphatase 5 (PP5); purified PP5c, OMFP substrate fluorescence; inhibition, % at 6.7 µM; P53041; 320,000 tested, 0.18% active;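 active means inhibition above the campaign's mean inhibition across all tested compounds plus 3 SD, cut at about 9.5% in these data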
# p-CIP stab down: p/CIP protein destabilization. Q05BA5. F442A p/CIP-EGFP cells, EGFP fluorescence, 16 h. decrease of EGFP signal, % at 10 µM. 290,000 tested, 0.01% active. AID 1984;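 active means EGFP signal decrease of at least 30% at 10 µM or well 3 SD below plate mean, unless failing retest; inactive means the rest, including hits failing retest or dose response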
# H9c2 protect: myocardial damage modulation in H9c2 cells; H9c2 cardiomyocytes, H2O2 injury protection, ATPLite, 2 h; protection from H2O2 cell death, % at 20 µM; AID 588492; 360,000 tested, 0.63% active;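 active means compounds giving at least 50% protection of heart cells from peroxide-induced death in the single-dose screen, raw or plate-pattern-corrected value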
# T cruzi repl: blocks replication of Trypanosoma cruzi; T. cruzi beta-gal in NIH3T3, luminescence, 90 h; inhibition, % (no concentration beside the values); 300,000 tested, 1.4% active;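 active means mean inhibition across valid replicates above about 55%, limit read from the data; inconclusive means mean below that limit but half or more replicates reach it; inactive means mean below it, under half of replicates reach it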;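 further: signal also drops with host cell toxicity which is not excluded here; higher percent means less beta-gal luminescence so fewer parasites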
#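 System: Mouse NIH/3T3 fibroblasts infected with β-gal-expressing T. cruzi Tulahuen C4 | Quantity: NIH/3T3 cells, 5,000 per well | Reagent: 5000 reporter trypomastigotes per well | Dosing: Compound pinned at 50 nL/well, DMSO | Schedule: 3 h host attachment, then at least 90 h co-culture | Detection: GalScreen luminescence, 60 min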
# Numbers stand for hits; i = inactive; ? = inconclusive; nt = no result shown. In the library only some 2.4% were active in any assay of this set; here they are far more common.
SMILES,JMJD2C inh,CTSL1 counter,PP5 primary,p-CIP stab down,H9c2 protect,T cruzi repl
CCOc1ccc(N=Nc2ccc(O)c3ncccc23)cc1,i,nt,nt,i,i,65
S=C(NC1CCCC1)N1CCOCC1,i,i,i,i,i,i
CCCCS(=O)(=O)/C=C\C1C2C=CC(C2)C1S(=O)(=O)CCCC (stereo not drawn),i,i,i,i,i,i
COc1ccc(-c2cc(C3CCN(c4ccc(C(C)=O)cc4[N+](=O)[O-])CC3)[nH]n2)cc1,i,i,i,i,i,63.0
CC(C)c1ccc(N2C(=O)CC(Sc3ncccn3)C2=O)cc1 (stereo not drawn),i,nt,nt,i,i,i
CCN1CCc2c(sc(NC(=O)c3ccc4ccccc4c3)c2C(N)=O)C1,i,i,i,i,i,62
O=C(O)CCC(=O)N1CC=C(c2ccccc2)CC1,i,i,i,i,i,i
C/C(CCC1CC(C)OC1=O)=N\NC(N)=S (stereo not drawn),i,i,i,i,i,i
O=C(Cc1cccc(NC(=O)C2CCCN(C(=O)C3CCCC3)C2)c1)Nc1ccc(C(=O)N2CCOCC2)cc1 (stereo not drawn),nt,nt,nt,nt,i,nt
CCc1cc2c(SCC(=O)c3ccccc3)ncnc2s1,i,18.8,i,i,i,i
CNC(=O)c1cc2c(-c3ccccc3)nn(C)c2s1,i,i,i,i,i,i
CN(C)CCCN(C(=O)c1nc2ccccc2s1)c1nc2ccc(F)cc2s1,i,i,i,nt,i,66.7
CCCCN(C(=O)c1ccc([N+](=O)[O-])s1)c1c(N)n(CC(C)C)c(=O)[nH]c1=O,i,i,i,nt,i,i
O=C(Nc1ncc(S(=O)(=O)c2ccc([N+](=O)[O-])cc2)s1)c1ccc2ccccc2c1,i,i,i,i,i,55
Cc1ccc(OCc2ccc(C(=O)Nc3nc4ccccc4n3Cc3ccccc3)o2)c([N+](=O)[O-])c1,i,i,i,i,i,i
COC(=O)c1c(C)[nH]c(O)c1C=Nc1ccc(Oc2ccccc2)cc1,i,i,i,i,84,i
O=C(OCn1nnc2ccccc2c1=O)c1ccc(F)c(S(=O)(=O)N2CCOCC2)c1,nt,nt,nt,nt,i,nt
CCn1c(NC(=O)c2ccccc2)nc2ccccc21,i,i,i,i,i,i
COc1cc(C(=O)c2nccc3cc(OC)c(OC)cc23)c([N+](=O)[O-])cc1OC,i,42,i,i,i,i
O=c1[nH]c(/C=C/c2ccccc2Cl)c([N+](=O)[O-])c(=O)[nH]1,i,nt,nt,i,i,i
CCCC(=O)N1CCCC1(C)C(=O)N(C)Cc1cccc2ccccc12 (stereo not drawn),nt,nt,nt,nt,i,nt
O=C1OCCN1C(=O)[C@H]1[C@H](c2ccc([N+](=O)[O-])cc2)C(c2ccccc2)=NN1c1ccc(Br)cc1,nt,nt,nt,nt,54.7,nt
CCOC(=O)Cc1csc(NC(=O)NC2(C(F)(F)F)Oc3ccc(Cl)cc3O2)n1 (stereo not drawn),i,i,i,i,62.3,i
COc1ccccc1NC(=O)COc1ccc(C(=O)OCC(=O)NC(C)(C)C)cc1OC,i,i,i,i,58.8,i
N=c1c2c(-c3ccccc3)c(-c3ccccc3)n(Cc3ccco3)c2ncn1Cc1ccco1,i,i,i,i,i,56.8
SMILES,JMJD2C inh,CTSL1 counter,PP5 primary,p-CIP stab down,H9c2 protect,T cruzi repl
CCn1cc(/C=C(\NC(=O)c2ccc(OC)cc2)C(=O)N2CCOCC2)c2ccccc21,i,i,i,i,i,i
CCCCOC(=O)Cn1c(-c2ccccc2)nc2ccccc2c1=O,i,i,i,i,i,i
CSc1ncccc1C(=O)N1CCCC(N2CCN(c3ccccc3F)CC2)C1 (stereo not drawn),i,i,i,i,i,i
COc1ccc(NC2CCCN(C(=O)CN3C(=O)c4ccccc4C3=O)C2)cc1OC (stereo not drawn),i,i,i,i,i,i
COC(=O)CNC(c1ccccc1)c1cc(Br)ccc1NC(=O)CCN1CCOCC1 (stereo not drawn),i,i,i,i,i,68
COc1ccc(CCn2c(-c3cc([N+](=O)[O-])cc([N+](=O)[O-])c3)nc3nc4ccccc4nc32)cc1,i,i,i,i,i,56.6
CC(=O)c1c(C)oc2c1C(=O)c1ccccc1C2=O,i,i,i,i,i,i
CN1CCN(c2oc(COc3ccc(-c4ccccc4)cc3)nc2C#N)CC1,i,i,i,i,i,76.7
CCN(CC)CCNc1cc(C)c(C#N)c2nc3ccccc3n12,i,i,i,i,i,57
O=C(Nc1ccccc1)N1CCC(n2c(=O)[nH]c3ccccc32)CC1,i,i,i,i,i,i
O=C(O)C1C2CCC(O2)C1C(=O)Nc1cccc(Cl)c1 (stereo not drawn),i,i,69.3,i,i,i
COc1ccc(C(=O)C2CCN(CC(=O)NCc3ccccc3)CC2)cc1,i,i,i,i,i,i
CC(C)Nc1ccc(Nc2ccnc3cc4ccccc4cc23)cc1,i,i,i,i,i,58
O=C(CCc1nc2ccccc2c(=O)[nH]1)N1CCN(S(=O)(=O)c2cc(Cl)ccc2Cl)CC1,nt,nt,nt,nt,61,nt
Cc1cnc(C(=O)OC(C)C(=O)Nc2cccc3ccccc23)cn1 (stereo not drawn),i,i,i,nt,i,i
Cc1cccc(NS(=O)(=O)c2ccc(C)c(C(=O)N(C)C3CCN(C)CC3)c2)c1,nt,nt,nt,nt,i,nt
Cc1cc(Nc2c(C)n(C)n(-c3ccccc3)c2=O)n2c(nc3ccccc32)c1C#N,i,i,i,i,i,i
CCOC(=O)/C(C#N)=N\Nc1cc(Cl)ccc1OC,i,32,i,i,i,i
CC(=O)OCC(=O)C1(O)CCC2C3CCC4=CC(=O)CCC4(C)C3(F)C(O)CC21C (stereo not drawn),nt,nt,nt,nt,i,nt
CNc1oc(Cc2ccccc2)nc1S(=O)(=O)c1ccccc1,i,22,i,i,i,i
Cc1[nH]n(-c2ccccc2)c(=O)c1/C=N/NC(=O)c1cccc([N+](=O)[O-])c1,i,i,i,i,i,nt
COc1ccccc1CNC(=O)CCNS(=O)(=O)c1ccc2c(c1)CC(C)N2C(C)=O (stereo not drawn),i,i,i,i,i,i
CN(C)c1ccc(/C=C/c2cc[n+](C)cc2)cc1,i,i,i,i,i,85.4
Cc1nn(Cc2ccccc2Cl)c(C)c1NC(=O)C1C2CCC(O2)C1C(=O)O (stereo not drawn),i,nt,nt,i,i,i
CCc1cccc2c(C(=O)COC(=O)c3ccc([N+](=O)[O-])s3)c[nH]c12,i,i,i,i,i,64
SMILES,JMJD2C inh,CTSL1 counter,PP5 primary,p-CIP stab down,H9c2 protect,T cruzi repl
Cc1cc(C)c2c(N)c(C(=O)Nc3ncc(C)s3)sc2n1,nt,16.8,i,i,i,nt
COC(=O)CCC(=O)OC1(C)C(=O)C2=CN(Cc3ccc(OC)cc3)C(c3ccc(OC)cc3)=CC2=C(Br)C1=O (stereo not drawn),i,i,i,nt,i,i
COCC(C)n1c(SCC(=O)NC(=O)NC2CCCC2)nc2ccccc2c1=O (stereo not drawn),i,nt,i,nt,i,nt
CCOC(=O)CSc1nc2sc(C)c(C)c2c(=O)[nH]1,i,i,i,i,52,i
COc1ccccc1NC(=O)COc1cccc2c1CCNC2=O,i,i,i,nt,63.9,i
Cc1cc(C)nc(NS(=O)(=O)c2ccc(NC(=O)c3cccs3)cc2)n1,i,i,i,i,i,i
